SENP8 block-1: SENP8 protease inhibition; Q96LD8; purified SENP8, Z-RLRGG-aminoluciferin cleavage, luminescence; inhibition, % at 10 µM; hit rate 1.2% among 330,000; in the data active means inhibition above about 50%
SENP8 block-2: inhibitors of human SENP8 protease. inhibition, % at 20 µM. recombinant SENP8, Nedd8 substrate fluorescence. AID 602440. Q96LD8. hit rate 0.64% among 360,000; in the data active means inhibition mostly above about 40%, no sharp cut-off; inactive means mostly below about 27%
SENP1 inh: blocks the human SENP1 SUMO protease catalytic domain. Q9P0U3. recombinant SENP1 catalytic domain, CyPet-SUMO1-YPet FRET cleavage. inhibition, % at 10 µM. hit rate 0.21% among 360,000;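 active means inhibition at least 30% at 10 µM, raw YFP signal under a set limit, fluorescence ratio 0.5 to 1.5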
Target sequence (Q9P0U3 419-644 limits assumed): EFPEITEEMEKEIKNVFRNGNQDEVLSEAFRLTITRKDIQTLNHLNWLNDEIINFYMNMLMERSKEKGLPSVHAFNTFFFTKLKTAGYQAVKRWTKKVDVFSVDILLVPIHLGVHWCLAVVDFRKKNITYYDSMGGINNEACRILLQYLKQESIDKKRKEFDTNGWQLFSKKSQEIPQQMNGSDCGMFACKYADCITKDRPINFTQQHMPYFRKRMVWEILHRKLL
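Material: hSENP1 catalytic domain, recombinant; medium: Tris pH 8 with BME, BSA, NP40 and catalase; compound: single concentration of 10 µM compound, 0.5% DMSO final; technique: FRET read of cyan and yellow fluorescence; timing: 50 min enzyme reaction, room temperature, light-protected; reagent: SFCypet-SUMO1-SFYpet substrate at 25 nM; control set: no-enzyme low, enzyme-DMSO high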
SENP7 inh: blocks the human protease SENP7. Q9BQF6. recombinant SENP7, Z-RLRGG-aminoluciferin luminescence, 40 min. inhibition, % at 5 µM. hit rate 1.5% among 330,000. AID 434973;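 active means inhibition above about 50% at the single test dose, limit read from the data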
SENP6 inh: inhibitors of human SENP6 protease. Recombinant SENP6 catalytic domain, aminoluciferin luminescence. Q9GZR1. inhibition, % at 10 µM. hit rate 1.8% among 330,000;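 active means inhibition above about 50% at the single tested dose, limit read from the data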
SENP8 confirm: confirmation of human SENP8 protease inhibitors; shares compounds with SENP7 inh; inhibition, % at 12.5 µM; hit rate 40% among 6,200; Recombinant SENP8, Z-RLRGG-aminoluciferin luminescence, 60 min;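 active means mean inhibition across replicates above about 50%, limit read from the data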
SENP6 confirm: human SENP6 inhibition, confirmed. shares compounds with SENP7 inh. recombinant SENP6, Z-RLRGG-aminoluciferin luminescence. inhibition, % at 12.5 µM. hit rate 58% among 6,200
SENP7 confirm: confirmation of human SENP7 protease inhibitors | recombinant SENP7, Z-RLRGG-aminoluciferin luminescence, 40 min | AID 488917 | hit rate 69% among 6,200 | inhibition, % at 12.5 µM | shares compounds with SENP7 inh
Casp3 SENP sel: caspase-3 inhibition (SENP selectivity assay); shares compounds with SENP7 inh; purified caspase-3, Z-DEVD-aminoluciferin luminescence, 60 min; inhibition, % at 12.5 µM; hit rate 60% among 6,200;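 active means mean inhibition above about 50%, limit read from the data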
Target sequence (P42574 28-227 limits assumed): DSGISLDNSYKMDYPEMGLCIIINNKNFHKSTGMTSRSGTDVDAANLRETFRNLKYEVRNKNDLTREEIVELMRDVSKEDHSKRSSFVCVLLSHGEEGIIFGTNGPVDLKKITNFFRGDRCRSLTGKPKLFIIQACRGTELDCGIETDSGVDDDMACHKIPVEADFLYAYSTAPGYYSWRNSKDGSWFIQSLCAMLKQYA
Luc interf: interferes with luciferase luminescence in SENP counter-screen; inhibition, % at 12.5 µM; shares compounds with SENP7 inh; hit rate 39% among 6,200; Pre-incubated SENP8/Z-RLRGG-aminoluciferin, luciferase luminescence interference;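 active means mean inhibition above about 50% when retested at one dose, limit read from the data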
Each line names hits and unclear results; the compound was inactive in the other large screens (follow-up assays come after a bar, where shown). An excerpt weighted towards active compounds, which were near 2.5% of everything screened.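 How the source made its calls, unless noted: active means mean inhibition above about 50% in the one-dose retest (limit read from the data); inactive means the rest.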

O=c1c2ccccc2nnn1CSc1ccccc1F	SENP8 block-1 61.3, SENP7 inh 67.6 | SENP8 confirm 77.6 | SENP6 confirm 77.2 | SENP7 confirm 93.6 | Casp3 SENP sel 83.5 | Luc interf 79.2
COc1ccccc1NC(=O)c1cc2ccccc2o/c1=N\O	none
c1ccc(COc2ccc3nocc3c2)cc1	SENP8 block-1 89.7, SENP7 inh 89.7, SENP6 inh 93.0 | SENP8 confirm 85.5 | SENP6 confirm 89.5 | SENP7 confirm 100.2 | Casp3 SENP sel 91.1 | Luc interf 83.6
O=C(Nc1ccc(C(=O)N2CCCCC2)cc1)c1cccs1	SENP7 inh 59.6, SENP6 inh 65.5 | SENP8 confirm inactive | SENP6 confirm inactive | SENP7 confirm 78.2 | Casp3 SENP sel 82.8 | Luc interf 59.2
CC(=O)Nc1ccc(-c2ccnc3c2CC(C(=O)NCc2ccco2)O3)cc1 (stereo not given)	none (no result: SENP8 block-1, SENP7 inh, SENP6 inh)
Cc1ccc(C(=O)Nc2ccc3ncccc3c2)cc1	SENP8 block-1 80.3, SENP7 inh 89.9, SENP6 inh 82.1 | SENP8 confirm 83.4 | SENP6 confirm 83.6 | SENP7 confirm 97.1 | Casp3 SENP sel 87.2 | Luc interf 87.7
CCc1nc2ccc(C(=O)NCCc3ccccn3)cn2c1N(CC)Cc1cccc(Br)c1	none (no result: SENP8 block-1, SENP7 inh, SENP6 inh)
CN(c1ccc(C(=O)COC(=O)C2CC2)cc1)S(C)(=O)=O	none
O=C(/C=C/c1ccccc1F)c1cccc([N+](=O)[O-])c1	none
N#Cc1c(NC(=O)c2ccccc2Cl)n(Cc2ccccc2)c2nc3ccccc3nc12	none (no result: SENP8 block-1, SENP7 inh, SENP6 inh)
O=C1CN(C(=O)c2ccc(Cl)c(S(=O)(=O)N3CCc4ccccc43)c2)c2ccccc2N1	SENP6 inh 61 | SENP8 confirm inactive | SENP6 confirm inactive | SENP7 confirm inactive | Casp3 SENP sel inactive | Luc interf inactive
O=C(/C=C/Nc1ccc(F)cc1)c1cccs1	SENP8 block-1 89.2, SENP7 inh 92.0, SENP6 inh 93.3 | SENP8 confirm 88.7 | SENP6 confirm 98.0 | SENP7 confirm 102.2 | Casp3 SENP sel 95.5 | Luc interf 66.7
CSCCC(NS(=O)(=O)c1ccccc1)C(=O)OCc1cc(=O)oc2cc(O)ccc12 (stereo not given)	none
CC1CCCCN1S(=O)(=O)c1ccc(C(=O)Nc2sccc2C(N)=O)cc1 (stereo not given)	SENP8 block-1 85.8, SENP7 inh 79.2, SENP6 inh 82.9 | SENP8 confirm 87.4 | SENP6 confirm 87.7 | SENP7 confirm 96.6 | Casp3 SENP sel 74.1 | Luc interf inactive
Cc1ccc(/C=C/C(=O)O)cc1S(=O)(=O)N1CCCCC1	none
COc1ccc(C)c2sc(=NC(=O)c3cccc(N4C(=O)CCC4=O)c3)n(C)c12	SENP7 inh 78, SENP6 inh 51 | SENP8 confirm inactive | SENP6 confirm inactive | SENP7 confirm inactive | Casp3 SENP sel inactive | Luc interf inactive
[O-][n+]1cccc2c(Br)cc(Br)c(O)c21	SENP6 inh 80.9 | SENP8 confirm inactive | SENP6 confirm inactive | SENP7 confirm inactive | Casp3 SENP sel inactive | Luc interf inactive
COc1cccc(NC(=O)n2ncc3c(C)cccc32)c1	SENP8 block-1 95, SENP7 inh 100, SENP6 inh 99 | SENP8 confirm 100 | SENP6 confirm 101 | SENP7 confirm 103 | Casp3 SENP sel 99 | Luc interf 98
c1ccc(-c2cc(-c3nc(-c4ccccn4)no3)c3ccccc3n2)cc1	none
O=C(Oc1ccccc1)c1ccc(COC(=O)c2cnccn2)cc1	SENP8 block-1 75.9, SENP7 inh 88.8, SENP6 inh 94.0 | SENP8 confirm inactive | SENP6 confirm 79.7 | SENP7 confirm 97.3 | Casp3 SENP sel 87.4 | Luc interf 85.1
Oc1c(Br)cc(Br)cc1C=Nc1ccc2[nH]ncc2c1	SENP6 inh 56 | SENP8 confirm inactive | SENP6 confirm inactive | SENP7 confirm inactive | Casp3 SENP sel inactive | Luc interf inactive
